# Data taken from article PMC7113734 (Antiviral Research, 2016).
# Like-named read-outs stand apart in the source and are kept apart here.
# Tests used:
# HIV-1 protease = HIV-1 protease (Human immunodeficiency virus type 1 group M subtype B, UniProt P04585); test: HIV-1 protease inhibition assay; type: biochemical
# hERG = hERG (Homo sapiens, UniProt Q12809); test: Standard hERG test for cardiotoxicity
# MT-4 cells = test: Toxicity to MT-4 cells; type: cell-based; conditions: all assays
# in vitro = conditions: human, CC50 (cytotoxic concentration), fresh human PBMCs
# Pharmacokinetics in rats = type: in vivo; conditions: male, Sprague-Dawley, rat, plasma
# Summary of the method: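 Male Sprague-Dawley rats, n = 3 per route. Prodrug given as IV bolus (50 mg/kg, 12.5 mg/mL in 5% DMSO/50% PEG300 in saline) or PO (1000 mg/kg, […] in 2% CMC suspension). Blood sampled over 24 h into sodium fluoride plus citric acid, kept on wet ice <10 min, then centrifuged at 4 °C. Plasma stored at −80 °C; prodrug and active metabolite quantified by UPLC-MS/MS (prodrug LLOQ 0.10 ng/mL).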
# HIV-1 integrase = HIV-1 integrase (Human immunodeficiency virus type 1 group M subtype B, UniProt P04585); test: HIV-1 integrase inhibition assay; type: biochemical
# [1] = test system: HIV attachment to HeLa-CD4-LTR-β-gal cells; test: Attachment inhibition assay; type: cell-based, HIV-1; conditions: Human immunodeficiency virus 1, read-out: Attachment inhibition EC50 ± SD
# [2] = test system: HL2/3 cells expressing HIV-1 gp120 and gp41 fusing with HeLa-CD4-LTR-β-gal cells; test: Fusion inhibition assay; type: cell-based; conditions: Human immunodeficiency virus 1, HL2/3, read-out: Fusion inhibition EC50 ± SD
# Summary of the method: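 HeLa-CD4-LTR-β-Gal cells incubated with test compound for 1 h at 37°C/5% CO2, then co-cultured 48 h with HL2/3 cells. Cells lysed and β-galactosidase expression measured by chemiluminescent Gal-Screen.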
# cytochrome P450 enzymes = test: Inhibition of cytochrome P450 enzymes; type: in vitro ADME
# [3] = test system: IIIB strain of HIV-1 in CEM-SS cells; test: Combination drug interaction evaluation; type: cell-based
# Summary of the method: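 CEM-SS cells infected with HIV-1 IIIB; inhibition of cytopathic effect measured for the test compound in two-drug combinations with known anti-HIV agents. Efficacy and toxicity analysed by Prichard–Shipman MacSynergy II. Expected additive inhibition computed from each agent's single-agent dose–response; inhibition above expected at each concentration calculated at 95%, 99% and 99.9% confidence. −99 to −51 μM2% scored antagonistic; <−100 highly antagonistic.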
# HIV-1IIIB [4] = test: Drug-resistant virus selection by serial dose escalation; type: cell-based; conditions: fourteen passages, CEM-SS cells
# [5] = test system: drug-resistant HIV-1 strains; test: Antiviral activity against drug-resistant HIV-1 strains in MT-4; type: cell-based; conditions: MT-4
# wild type HIV-1 RT = wild type HIV-1 RT (Human immunodeficiency virus type 1 group M subtype B, UniProt P04585); test: Biochemical RT inhibition assay
# [6] = test system: clinical HIV-1 subtype B virus 92US723; test: Antiviral activity with added serum proteins in fresh human PBMCs; type: cell-based; conditions: 50% human serum, AAGP or HSA vs medium only
# HIV-1IIIB [7] = test: Antiviral activity with added serum proteins in CEM-SS cells; type: cell-based
# [8] = test system: drug resistant clinical HIV isolates; test: Antiviral activity against drug-resistant HIV-1 in PBMCs; type: cell-based; conditions: Human immunodeficiency virus 1, PBMC
# HIV strain 92US727 = test: Cell-to-cell virus transmission assay in fresh human PBMCs; type: cell-based, HIV-1
# Summary of the method: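 HIV-infected fresh human PBMCs treated 3 days with six concentrations of test compound. Passaged every 3 days for three passages at fixed compound concentration; 80% of culture volume replaced with fresh compound-containing medium and uninfected cells. Cell-free supernatants collected on sub-culture days for RT activity and extracellular p24 antigen. TCID50 per passage by endpoint dilution.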
# HIVIIIB = test: Cell-to-cell virus transmission assay in CEM-SS cells; type: cell-based, HIV-1
# Chain of hERG (Q12809 whole entry): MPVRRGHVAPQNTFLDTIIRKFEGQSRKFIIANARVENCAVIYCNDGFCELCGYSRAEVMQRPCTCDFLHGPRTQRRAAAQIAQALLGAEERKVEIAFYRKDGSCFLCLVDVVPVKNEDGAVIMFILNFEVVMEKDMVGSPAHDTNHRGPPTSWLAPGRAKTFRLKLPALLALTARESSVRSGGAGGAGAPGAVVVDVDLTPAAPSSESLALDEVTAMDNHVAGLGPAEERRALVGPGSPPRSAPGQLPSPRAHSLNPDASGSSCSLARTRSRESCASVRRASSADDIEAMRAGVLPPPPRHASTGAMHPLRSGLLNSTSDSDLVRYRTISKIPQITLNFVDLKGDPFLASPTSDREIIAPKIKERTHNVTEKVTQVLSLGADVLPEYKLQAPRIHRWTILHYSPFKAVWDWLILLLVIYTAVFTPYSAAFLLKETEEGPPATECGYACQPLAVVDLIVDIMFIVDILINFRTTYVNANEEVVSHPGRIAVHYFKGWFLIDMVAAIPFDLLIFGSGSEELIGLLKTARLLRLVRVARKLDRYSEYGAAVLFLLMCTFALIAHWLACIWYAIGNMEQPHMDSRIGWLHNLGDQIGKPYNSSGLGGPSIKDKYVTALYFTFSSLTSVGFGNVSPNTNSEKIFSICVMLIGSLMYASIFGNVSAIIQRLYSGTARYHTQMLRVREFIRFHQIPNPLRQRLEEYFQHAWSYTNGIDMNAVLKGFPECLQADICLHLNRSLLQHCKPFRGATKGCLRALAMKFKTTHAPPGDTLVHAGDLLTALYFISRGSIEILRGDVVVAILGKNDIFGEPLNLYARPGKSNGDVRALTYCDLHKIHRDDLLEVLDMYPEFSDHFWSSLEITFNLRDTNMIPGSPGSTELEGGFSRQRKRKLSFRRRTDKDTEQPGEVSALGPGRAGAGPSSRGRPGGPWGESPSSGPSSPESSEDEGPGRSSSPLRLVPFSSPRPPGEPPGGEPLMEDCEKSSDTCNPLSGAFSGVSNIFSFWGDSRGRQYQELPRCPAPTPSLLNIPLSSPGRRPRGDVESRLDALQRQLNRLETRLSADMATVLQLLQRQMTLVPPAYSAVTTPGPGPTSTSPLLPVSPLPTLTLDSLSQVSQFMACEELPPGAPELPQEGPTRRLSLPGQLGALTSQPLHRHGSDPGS
compound,measurement,setting,value
"CCCC(=O)OCSc1ccccc1C(=O)NCCC(N)=O [NS1040, ((2-((3-amino-3-oxopropyl)carbamoyl)phenyl)thio)methyl butyrate]",EC50,HIV-1 protease,> 100 µM
same,hERG test for cardiotoxicity,hERG,negative
same,non-toxic up to high test concentration,MT-4 cells,> 100 µM
same,CC50,in vitro,> 216 µM
same,concentration at 1 h,"Pharmacokinetics in rats; iv, 50 mg/kg",< 0.1 ng/mL
same,concentration at 0.75 h,"Pharmacokinetics in rats; po, 1000 mg/kg",< 0.1 ng/mL
same,EC50,HIV-1 integrase,> 100 µM
same,EC50,[1],> 100 µM
same,EC50,[2],> 100 µM
same,inhibition of cytochrome P450 enzymes,cytochrome P450 enzymes,neither NS1040 nor MDH-1-38 had significant inhibitory activity
same,mean synergy volume,[3]; in combination with amprenavir,111 ± 27.8 μM^2%
same,mean synergy volume,[3]; in combination with enfuviritide,115 ± 39.5 μM^2%
same,mean synergy volume,[3]; in combination with lamivudine,180 ± 128 μM^2%
same,mean synergy volume,[3]; in combination with lopinavir,212 ± 62.2 μM^2%
same,mean synergy volume,[3]; in combination with nelfinavir,282 ± 61.5 μM^2%
same,mean synergy volume,[3]; in combination with ritonavir,143 ± 33.5 μM^2%
same,mean synergy volume,[3]; in combination with stavudine,110 ± 68 μM^2%
same,selection of resistant virus,HIV-1IIIB [4],did not result in resistance
same,EC50,"[5]; Human immunodeficiency virus 1, read-out: Mean EC50 ± SD, AZT- and NNRTI-resistant, RT 4xAZT/L100I",3.54 ± 2.02 µM
same,EC50,"[5]; Human immunodeficiency virus 1, read-out: Mean EC50 ± SD, AZT- and NNRTI-resistant, RT 4xAZT/Y181C",5.24 ± 0.18 µM
same,EC50,"[5]; Human immunodeficiency virus 1, read-out: Mean EC50 ± SD, AZT-resistant, RT 4xAZT (D67N/K70R/T215Y/K219Q)",4.24 ± 0.91 µM
same,EC50,"[5]; Human immunodeficiency virus 1, read-out: Mean EC50 ± SD, Atazanavir-resistant, PR I50L",1.27 ± 0.19 µM
same,EC50,"[5]; Human immunodeficiency virus 1, read-out: Mean EC50 ± SD, Didanosine-resistant, RT L74V",4.59 ± 0.61 µM
same,EC50,"[5]; Human immunodeficiency virus 1, read-out: Mean EC50 ± SD, Enfuviritide-resistant, Env V38A/N126K",5.48 ± 0.01 µM
same,EC50,"[5]; Human immunodeficiency virus 1, read-out: Mean EC50 ± SD, Indinavir-, Ritonavir-resistant, PR I84V",3.33 ± 0.44 µM
same,EC50,"[5]; Human immunodeficiency virus 1, read-out: Mean EC50 ± SD, Indinavir-, Ritonavir-resistant, PR V82A",6.73 ± 1.06 µM
same,EC50,"[5]; Human immunodeficiency virus 1, read-out: Mean EC50 ± SD, Indinavir-, Ritonavir-resistant, PR V82F/I84V",3.52 ± 1.7 µM
same,EC50,"[5]; Human immunodeficiency virus 1, read-out: Mean EC50 ± SD, Lamivudine-resistant, RT M184V",3.5 ± 1.1 µM
same,EC50,"[5]; Human immunodeficiency virus 1, read-out: Mean EC50 ± SD, NNRTI-resistant, RT K103N/Y181C",5.19 ± 0.06 µM
same,EC50,"[5]; Human immunodeficiency virus 1, read-out: Mean EC50 ± SD, NNRTI-resistant, RT K103N",5.02 ± 0.14 µM
same,EC50,"[5]; Human immunodeficiency virus 1, read-out: Mean EC50 ± SD, NNRTI-resistant, RT L100I",1.61 ± 0.41 µM
same,EC50,"[5]; Human immunodeficiency virus 1, read-out: Mean EC50 ± SD, NNRTI-resistant, RT V106A",4.07 ± 0.78 µM
same,EC50,"[5]; Human immunodeficiency virus 1, read-out: Mean EC50 ± SD, NNRTI-resistant, RT V108I",4.7 ± 0.17 µM
same,EC50,"[5]; Human immunodeficiency virus 1, read-out: Mean EC50 ± SD, NNRTI-resistant, RT V179D",5.01 ± 0.31 µM
same,EC50,"[5]; Human immunodeficiency virus 1, read-out: Mean EC50 ± SD, NNRTI-resistant, RT Y181C",4.52 ± 1.07 µM
same,EC50,"[5]; Human immunodeficiency virus 1, read-out: Mean EC50 ± SD, NNRTI-resistant, RT Y188C",4.72 ± 0.55 µM
same,EC50,"[5]; Human immunodeficiency virus 1, read-out: Mean EC50 ± SD, Raltegravir-resistant, IN Q148H/G140S",4.16 ± 0.26 µM
same,EC50,"[5]; Human immunodeficiency virus 1, read-out: Mean EC50 ± SD, Saquinavir-resistant, PR G48V/L90M",1.1 ± 0.32 µM
same,EC50,"[5]; Human immunodeficiency virus 1, read-out: Mean EC50 ± SD, Tenofovir-resistant, RT K65R",5.21 ± 0.08 µM
same,EC50,wild type HIV-1 RT,> 100 µM
same,change in antiviral activity with serum protein additives,[6],no significant change in antiviral activity
same,fold decrease in potency,HIV-1IIIB [7]; in the presence of 50% human AB serum,~4.5 fold
same,fold decrease in potency,HIV-1IIIB [7]; in the presence of HSA (10 mg/mL),did not exhibit a significant decrease in potency
same,EC50,"[8]; read-out: PBMC/HIV-1 EC50 ± SD, Multi-drug resistant AD. MDR",7.21 ± 4.38 µM
same,EC50,"[8]; read-out: PBMC/HIV-1 EC50 ± SD, Multi-drug resistant MDR769",4.77 ± 0.95 µM
same,EC50,"[8]; read-out: PBMC/HIV-1 EC50 ± SD, NNRTI-resistant A17R",10 ± 4.78 µM
same,EC50,"[8]; read-out: PBMC/HIV-1 EC50 ± SD, NNRTI-resistant N119",5.9 ± 1.31 µM
same,EC50,"[8]; read-out: PBMC/HIV-1 EC50 ± SD, PI-resistant 144-44",8.38 ± 5.4 µM
same,EC50,"[8]; read-out: PBMC/HIV-1 EC50 ± SD, PI-resistant 1002-60",3.66 ± 0.28 µM
same,EC50,"[8]; read-out: PBMC/HIV-1 EC50 ± SD, PI-resistant 1022-48",3.45 ± 2.26 µM
same,EC50,"[8]; read-out: PBMC/HIV-1 EC50 ± SD, PI-resistant 1026-60",3.29 ± 0.57 µM
same,EC50,"[8]; read-out: PBMC/HIV-1 EC50 ± SD, PI-resistant 1064-52",2.62 ± 1.87 µM
same,EC50,"[8]; read-out: PBMC/HIV-1 EC50 ± SD, Wild Type 92US727",5.58 ± 0.12 µM
same,RT,"HIV strain 92US727; Passage 1, 5 μM",222 cpm
same,TCID50/mL,"HIV strain 92US727; Passage 1, 5 μM",4.18 × 10^2 TCID50/mL
same,p24,"HIV strain 92US727; Passage 1, 5 μM",766 pg/mL
same,RT,"HIV strain 92US727; Passage 2, 5 μM",595 cpm
same,TCID50/mL,"HIV strain 92US727; Passage 2, 5 μM",6.86 × 10^3 TCID50/mL
same,p24,"HIV strain 92US727; Passage 2, 5 μM",1731 pg/mL
same,RT,"HIV strain 92US727; Passage 3, 5 μM",9728 cpm
same,TCID50/mL,"HIV strain 92US727; Passage 3, 5 μM",6.52 × 10^4 TCID50/mL
same,p24,"HIV strain 92US727; Passage 3, 5 μM","61,967 pg/mL"
same,fold less effective than MDH-1-38 at reducing cell to cell HIV transmission,HIVIIIB,approximately 3 fold
same,RT,"HIVIIIB; Passage 1, 2 μM",27 cpm
same,TCID50/mL,"HIVIIIB; Passage 1, 2 μM",0 TCID50/mL
same,p24,"HIVIIIB; Passage 1, 2 μM",725 pg/mL
same,RT,"HIVIIIB; Passage 2, 2 μM",1063 cpm
same,p24,"HIVIIIB; Passage 2, 2 μM","85,803 pg/mL"
same,RT,"HIVIIIB; Passage 3, 2 μM",7036 cpm
same,TCID50/mL,"HIVIIIB; Passage 3, 2 μM",1.31 × 10^4 TCID50/mL
same,p24,"HIVIIIB; Passage 3, 2 μM","1,570,937 pg/mL"
